Data published in PubChem BioAssay AID651577 (The Scripps Research Institute Molecular Screening Center, 2012).
Activity calls are given as the source filed them.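 Rule for the calls: active = IC50 at or below 10 µM; inactive = IC50 above 10 µM.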

target: HCV core protein (core106) dimerization; assay: inhibitors of HCV core self-association, IC50 – biochemical, AlphaScreen luminescence, powder samples, late-stage follow-up (AID 651577); settings: AlphaScreen GST-/Flag-core106 dimerization
Method in brief: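 Test system: HCV core106 protein domain, GST-tagged and Flag-tagged forms | Reagent: Anti-Flag acceptor and glutathione donor beads, 20 µg/mL each | Incubation: 1 h tagged-protein preincubation at room temperature, then 1 h per bead | Signal: AlphaScreen bead-proximity luminescence | Read-out: IC50 from four-parameter sigmoidal curve fit | Replication: Triplicate wells per concentration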

| Compound | IC50 |
| --- | --- |
| Cc1ccc(Cc2c(C)nc3nc(SCC(=O)NCCN4CCCN(S(=O)(=O)c5ccccc5)CC4)nn3c2C)cc1 | 1600 nM |
| Cc1ccc(Cc2c(C)nc3nc(SCC(=O)NCCN4CCN(Cc5ccc(Cl)cc5)CC4)nn3c2C)cc1 | inactive |
| Cc1ccc(Cc2c(C)nc3nc(SCC(=O)NCCN4CCN(Cc5ccccc5)CC4)nn3c2C)cc1 | inactive |
| Cc1ccc(Cc2c(C)nc3nc(SCC(=O)NCCN4CCOCC4)nn3c2C)cc1 | 1000 nM |
| Cc1ccc(Cc2c(CCc3ccccc3)nc3nc(SC(Cc4ccccc4)C(=O)NCCN4CCOCC4)nn3c2C)cc1 (centres undefined) | 9900 nM |
| Cc1ccc(Cc2c(C)nc3nc(SCC(=O)NCCN4CCN(CCc5ccccc5)CC4)nn3c2C)cc1 | inactive |
| Cc1ccc(Cc2c(C)nc3nc(SCC(=O)NCCN4CCN(C(=O)OC(C)(C)C)CC4)nn3c2C)cc1 | inactive |
| Cc1ccc(Cc2c(C)nc3nc(SCC(=O)NCCN4CCNCC4)nn3c2C)cc1 | 8400 nM |
| Cc1ccc(Cc2c(C)nc3nc(SCC(=O)NCCN4CCN(Cc5ccc(F)cc5)CC4)nn3c2C)cc1 | inactive |
| Cc1ccc(Cc2c(C)nc3nc(SCC(=O)NCCN4CCCN(S(=O)(=O)c5ccc(C)cc5)CC4)nn3c2C)cc1 | 2600 nM |
| Cc1ccc(Cc2c(C)nc3nc(SCC(=O)NCCN4CCCCCC4)nn3c2C)cc1 | 1900 nM |
| Cc1ccc(Cc2c(C)nc3nc(SCC(=O)NCCN4CCCCC4)nn3c2C)cc1 | inactive |
| Cc1ccc(Cc2c(C)nc3nc(SCC(=O)NCCN4CCN(S(=O)(=O)c5ccccc5)CC4)nn3c2C)cc1 | 10200 nM |
| Cc1ccc(Cc2c(C)nc3nc(SCC(=O)NCCN4CCCN(S(C)(=O)=O)CC4)nn3c2C)cc1 | 510 nM |
